Only some compounds are listed: those with a hit (about 4.5% of all), similar ones and a draw of the others.
CHO parental Ca = counter-screen: ATP calcium response change in parental CHO cells. parental CHO-K1, ATP-induced calcium, Fluo-8 fluorescence. inhibition, % at 5.6 µM. 330,000 compounds, 0.63% hits. AID 463079;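 active = inhibition above that plate's mean sample inhibition plus 3 SD, cut at about 26% in these data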;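 also: 0% = ATP-challenged DMSO wells and 100% = DMSO wells without ATP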
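test system = CHO parental line | reagent = ATP stimulus | measured by = intracellular calcium via Fluo-8 no-wash fluorescent dye | control set = ATP and no-ATP DMSO wells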
GPR7 antag = human neuropeptides B/W receptor 1 antagonism | 290,000 compounds, 1.1% hits | GPR7-expressing cells, fluorescence antagonist assay | AID 1861 | inhibition, % at 4.4 µM | P48145; in the data active = inhibition above about 16%, passing the limit was not always enough;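 also: cells stimulated with the agonist NPW; 0% = agonist with vehicle and 100% = vehicle without agonist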
Target sequence (P48145 whole entry, looked up): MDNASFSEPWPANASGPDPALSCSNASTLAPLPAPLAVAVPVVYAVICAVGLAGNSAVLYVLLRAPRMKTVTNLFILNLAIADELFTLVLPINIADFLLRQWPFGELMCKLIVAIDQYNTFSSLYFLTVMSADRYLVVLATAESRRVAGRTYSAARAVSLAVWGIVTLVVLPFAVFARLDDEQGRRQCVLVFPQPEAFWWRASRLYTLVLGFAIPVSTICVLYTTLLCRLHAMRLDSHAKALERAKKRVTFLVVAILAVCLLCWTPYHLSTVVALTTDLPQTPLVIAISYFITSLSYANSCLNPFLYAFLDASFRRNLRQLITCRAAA
OX1R antag-1 = antagonists of human orexin 1 receptor (OX1R). inhibition, % at 6.6 µM. OX1R-expressing cells, FRET antagonist read-out. 330,000 compounds, 1.8% hits. AID 485270; in the data active = inhibition mostly above about 38%, no sharp cut-off; inactive = mostly below about 40%;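 also: 0% = agonist challenge alone and 100% = reference antagonist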
TAAR1 antag = human TAAR1 antagonism | AID 624466 | 360,000 compounds, 1.5% hits | CHO RD-HGA16 TAAR1, Fluo-8 calcium fluorescence, antagonist | inhibition, % at 3 µM | Q96RJ0;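 active = inhibition above a per-plate cutoff, the mean inhibition of test compounds on that plate plus 3 SD, cut at about 49% in these data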;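 also: 0% = DMSO plus EC80 beta-PEA response and 100% = DMSO alone without agonist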
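Assay system: CHO-derived RD-HGA16 cells stably expressing human TAAR1 plus Gα16. Timing: 140 s kinetic read after compound, 140 s after agonist. Technique: kinetic Fluo-8 calcium fluorescence measurement. Measure: % inhibition of agonist calcium response.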
OX1R antag-2 = antagonists of human orexin 1 receptor; 330,000 compounds, 0.43% hits; inhibition, % at 5 µM; CHO/OX1R cells, Fluo-8 calcium fluorescence, orexin A;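 active = inhibition above its plate's threshold, mean inhibition of all tested compounds on the plate plus 3 SD, cut at about 37% in these data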;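 also: 0% = orexin A challenge wells and 100% = SB-334867-A antagonist wells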
TAAR1 ag = agonists of human TAAR1 | AID 624467 | Q96RJ0 | CHO RD-HGA16 TAAR1, Fluo-8 calcium fluorescence; vehicle wells 0%, saturating PEA agonist 100% | activation, % at 3 µM | 360,000 compounds, 0.99% hits;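 active = activation above the mean activation of all test compounds in the run plus 3 SD, cut at about 38% in these data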
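Test system: RD-HGA16 (CHO) cells co-expressing Gα16 and hTAAR1; dosing: one-point dosing at 3 µM (nominal); timing: 17-24 h seeding, 75 min 37 °C dye, 30 min RT; signal: kinetic Fluo-8 calcium fluorescence; read-out basis: % activation relative to PEA EC100 response; controls: DMSO and PEA EC100; replicates: n 1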
TAAR1 ag conf = confirmation of human TAAR1 agonists; activation, % at 3 µM; CHO RD-HGA16 TAAR1, Fluo-8 calcium fluorescence; scaled: DMSO 0%, maximal phenethylamine 100%; shares compounds with TAAR1 ag; 2,400 compounds, 82% hits; AID 651783;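 active = activation above a cutoff set at the run's mean compound activation plus 3 SD, cut at about 39% in these data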
Ga16 ag counter = nonselective agonism, TAAR1 counter-screen; shares compounds with TAAR1 ag; CHO-Ga16 parental, Fluo-8 calcium fluorescence; normalized to maximal ATP response, DMSO zero; activation, % at 3 µM; 2,400 compounds, 50% hits; AID 651787;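 active = activation above the run cutoff, the mean activation over all tested wells plus 3 SD, cut at about 12% in these data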;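 also: 0% = DMSO wells and 100% = maximal ATP response on the peak over basal ratio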
TAAR1 desensitize = counter-screen for human TAAR1 agonists: agonists that desensitize TAAR1; shares compounds with TAAR1 ag; CHO RD-HGA16 hTAAR1, Fluo-8 calcium, beta-PEA response inhibition; inhibition, % at 3 µM; 2,400 compounds, 46% hits;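 active = inhibition above the run cutoff, the mean inhibition of all test compounds plus 3 SD, cut at about 49% in these data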;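 also: beta-PEA stimulus applied at its EC80; loss of beta-PEA calcium signal after compound pretreatment read as receptor desensitization; 0% = DMSO with beta-PEA at EC80 and 100% = DMSO alone without agonist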
Ga16 nonsel ant = counter-screen for TAAR1 agonists: nonselective Ga16 antagonists; shares compounds with TAAR1 ag; CHO-Ga16 ATP-induced calcium, Fluo-8 fluorescence; inhibition, % at 3 µM; 2,400 compounds, 39% hits; AID 651952;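 active = inhibition above the plate's mean compound inhibition plus 3 SD, computed per plate, cut at about 22% in these data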;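 also: 0% = EC80 ATP with DMSO and 100% = DMSO wells without ATP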
Numbers without * were called inactive; . = no result shown.

SMILES	CHO parental Ca	GPR7 antag	OX1R antag-1	TAAR1 antag	OX1R antag-2	TAAR1 ag	TAAR1 ag conf	Ga16 ag counter	TAAR1 desensitize	Ga16 nonsel ant
O=C(CSc1nc2[nH]ncc2c(=O)n1-c1ccccc1)c1ccc2c(c1)OCCO2	2.1	-1.3	17.1	57.9*	-4.7	75.2*	67.3*	20.9*	49.6*	27.2*
C[C@H](CO)N1C[C@H](C)[C@@H](CN(C)C(=O)CCC(F)(F)F)OCc2cn(nn2)CCCC1=O	.	.	.	-15.0	.	3.5	.	.	.	.
O=C(CCSc1nc(-c2ccco2)cc(C(F)(F)F)n1)NCCc1ccccc1	-4.4	-7.9	18.6	-14.6	-44.3	1.1	.	.	.	.
COc1cc(NC(=O)CN2C(=O)COc3ccccc32)cc(OC)c1	.	.	.	-19.2	.	6.2	.	.	.	.
C=CCn1nc(C(=O)N2CCOCC2)cc1-c1sc(NC(=O)c2ccccc2)nc1C	.	.	.	-15.2	.	6.2	.	.	.	.
FC(F)(F)c1cc(-c2ccco2)nc(NCCc2ccccc2)n1	-26.6	-11.8	7.6	10.8	-40.8	55.4*	83.4*	1.1	33.7	8.8
O=C(NCCc1ccccc1)C1CC(=O)N(CCc2ccccc2)C1 (stereo not drawn)	-13.5	-9.1	7.6	-6.2	-16.5	43.8*	67.5*	0.1	30.2	8.1
CCCOc1ccc(-c2c(C(=O)N/N=C/c3ccncc3)nnn2-c2nonc2N)cc1	-22.2	1.7	14.0	18.4	-22.3	46.6*	30.3	12.1*	24.0	19.8
CCC1(c2ccc(F)cc2)NC(=O)N(CC(=O)N2c3ccccc3CC2C)C1=O (stereo not drawn)	-13.9	.	5.0	28.0	12.4	75.6*	84.3*	47.1*	42.6	29.8*
O=C(NC(=S)Nc1cccc2cccnc12)c1ccccc1	-13.9	-7.1	19.0	0.2	-13.1	13.4	.	.	.	.
Cc1onc(-c2ccccc2)c1C(=O)NC(=S)NNC(=O)c1ccccc1O	17.7	-9.8	-6.3	57.3*	18.4	164.4*	140.6*	103.2*	100.3*	63.1*
COc1ccccc1C(=O)NNC(=S)NC(=O)c1cccs1	18.1	-3.6	34.2	15.7	20.1	106.4*	103.2*	76.8*	44.1	37.7*
CCCn1c(SCC(=O)N2CCc3ccccc3C2)nc(O)cc1=O	-6.5	.	3.4	.	-6.5	.	.	0.0	.	0.6
COC(=O)[C@@]1(C(C)C)N=C(c2cc(OC)c(OC)c(OC)c2)[C@]2(O1)C(=O)Nc1ccccc12	.	.	.	-7.6	.	3.5	.	.	.	.
O=C(c1nc2ncccn2n1)N1CCc2ccccc2C1	-10.4	-11.8	6.8	20.6	0.2	51.2*	71.2*	0.3	27.8	6.1
O=C(NCc1ccccc1)[C@@H]1CCCN1C(=O)[C@H]1CCCN1C(=O)c1ccc(Cl)c(Cl)c1	.	.	.	6.2	.	1.0	.	.	.	.
COc1cc(OC)nc(Nc2nc(C(N)Cc3ccc(F)cc3)cs2)n1 (stereo not drawn)	.	.	.	14.5	.	56.4*	63.3*	37.7*	36.2	34.2*
COc1ccc(-c2c(C(=O)c3ccccc3)[nH]c(N)c2C(=O)NCCc2c[nH]c3ccccc23)cc1	.	.	.	22.9	.	3.6	.	.	.	.
Cc1ccc(OC(=O)N(C)C[C@H]2OCc3cn(nn3)CCCC(=O)N([C@H](C)CO)C[C@@H]2C)cc1	.	.	.	15.8	.	-0.3	.	.	.	.
O=[N+]([O-])c1ccc2nonc2c1Nc1ccccc1	-7.3	-19.6	27.5*	24.0	-5.0	78.2*	4.8	1.1	-6.4	0.7
COC(=O)C1=C(C)N(CC(C)C)C(=S)NC1c1cccc(Br)c1 (stereo not drawn)	.	.	.	48.5	.	3.1	.	.	.	.

High-throughput results: PubChem BioAssay, The Scripps Research Institute Molecular Screening Center
